Experiments:
Format in all cases: functional
[1] = system: Attelabidae; experiment: Insecticidal activity against Mechoris ursulus assessed as mortality at 1 mg/paper at 25 +/- 1 degC measured after 48 hr by filter paper diffusion method
How it was run: (§1)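 M. ursulus larvae. Compound in 1 mL acetone applied to a filter paper (50-mm diameter), dried in a hood 2 min, then placed in the bottom of a polyethylene cup with the larvae. Controls got 1 mL acetone. Held at 25 ± 1 °C, 50-60% RH, 16L:8D. Run in triplicate, mean ± SE.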

[2] = system: Attelabidae; experiment: Insecticidal activity against Mechoris ursulus assessed as mortality at 2.5 mg/paper at 25 +/- 1 degC measured after 48 hr by filter paper diffusion method; how it was run: as §1
[3] = system: Attelabidae; experiment: Insecticidal activity against Mechoris ursulus assessed as mortality at 5 mg/paper at 25 +/- 1 degC measured after 48 hr by filter paper diffusion method; how it was run: as §1

Row | SMILES | mortality [1] | mortality [2] | mortality [3]
1 | O=C/C=C/c1ccccc1 [CINNAMALDEHYDE] | 83.3% | 100% | 100%
2 | O=C(O)/C=C/c1ccccc1 [CINNAMIC ACID] | 53.3% | 73.3% | 86.7%
3 | OC/C=C/c1ccccc1 [CINNAMIC ALCOHOL] | – | – | 50%
4 | C=CCc1ccc(O)c(OC)c1 [EUGENOL] | 66.7% | 90% | 100%
5 | O=Cc1ccccc1O [SALICYLADEHYDE] | 74.4% | 88.9% | 100%

Reference: ChEMBL document CHEMBL3046144, “Insecticidal and fumigant activities of Cinnamomum cassia bark-derived materials against Mechoris ursulus (Coleoptera: attelabidae)” (2000)
